SUMO Mot1 rescue – blocks SUMOylation pathway, rescuing yeast Mot1-301 growth; AID 2716; 1% of 320,000 active; growth rescue, % at 18.8 µM; S. cerevisiae Mot1-301 growth rescue, ATP luminescence, 38.5C; percent above DMSO median, 100 means doubled;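 active means every valid replicate shows activation above 250% relative to neutral control wells; inactive means the rest, any valid replicate at or below 250%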;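 further: OY570 slx delta 5 strain wells were the positive control but not used for scaling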
Cl transport mod – KCC2 (human) Cl- transport modulation; Q9H2X9; 2.2% of 190,000 active; KCC2 cells, thallium flux FluoZin-2 fluorescence; B-score of Tl+ flux slope (higher = more flux/activation; lower = inhibition) at 10 µM;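 active means thallium flux slope and its plate-corrected score both differing from the plate sample mean at a set confidence after two filtering rounds, in either direction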;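 further: slope of fluorescence scaled to starting intensity during 10 to 20 s after thallium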
Target sequence (Q9H2X9 whole entry, looked up): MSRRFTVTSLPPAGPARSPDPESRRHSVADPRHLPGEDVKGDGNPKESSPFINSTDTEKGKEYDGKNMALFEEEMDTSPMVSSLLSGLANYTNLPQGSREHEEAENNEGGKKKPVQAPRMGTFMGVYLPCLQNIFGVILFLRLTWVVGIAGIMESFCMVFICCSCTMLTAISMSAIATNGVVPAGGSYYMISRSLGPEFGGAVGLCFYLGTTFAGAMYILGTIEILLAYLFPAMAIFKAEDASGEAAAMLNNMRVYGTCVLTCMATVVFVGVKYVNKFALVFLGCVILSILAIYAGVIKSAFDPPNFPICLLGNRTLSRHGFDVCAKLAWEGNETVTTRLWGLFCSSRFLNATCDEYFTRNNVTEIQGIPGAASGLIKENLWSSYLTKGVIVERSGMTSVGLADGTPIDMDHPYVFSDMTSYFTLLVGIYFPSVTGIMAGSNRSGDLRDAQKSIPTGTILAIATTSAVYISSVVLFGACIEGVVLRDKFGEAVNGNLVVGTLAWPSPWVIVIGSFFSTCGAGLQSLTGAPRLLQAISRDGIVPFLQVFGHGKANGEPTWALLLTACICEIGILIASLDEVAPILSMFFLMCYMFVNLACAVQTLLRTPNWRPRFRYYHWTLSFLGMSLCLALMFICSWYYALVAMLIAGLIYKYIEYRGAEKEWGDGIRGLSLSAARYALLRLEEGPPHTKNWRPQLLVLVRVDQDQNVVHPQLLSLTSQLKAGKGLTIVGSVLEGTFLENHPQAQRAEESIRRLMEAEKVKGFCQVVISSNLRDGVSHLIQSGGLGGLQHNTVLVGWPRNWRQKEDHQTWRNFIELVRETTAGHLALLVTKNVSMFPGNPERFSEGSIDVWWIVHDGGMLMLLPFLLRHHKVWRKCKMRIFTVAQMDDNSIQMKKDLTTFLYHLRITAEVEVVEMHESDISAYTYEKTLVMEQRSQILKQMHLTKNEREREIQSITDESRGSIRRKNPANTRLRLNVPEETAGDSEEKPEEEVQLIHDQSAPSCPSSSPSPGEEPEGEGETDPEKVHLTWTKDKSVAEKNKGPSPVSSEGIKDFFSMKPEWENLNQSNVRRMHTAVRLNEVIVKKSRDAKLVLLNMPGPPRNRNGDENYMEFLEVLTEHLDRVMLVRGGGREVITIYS
AI-2 QS modul – modulators of Vibrio harveyi AI-2 quorum sensing system; Vibrio harveyi JMH597 AI-2 luminescence/OD600 ratio, 9 h; stronger effect = lower value; strain lacks LuxN and CqsS sensors; 0 = neutral-control median; activity change, % at 7.5 µM; 0.4% of 300,000 active; AID 2094; in the data active means activity change below about -75%, passing the limit was not always enough; inconclusive means no clear call, values can overlap the other calls;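 further: luminescence divided by OD600 gain over 9 h not by final OD600 alone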
KCNQ1 pot – potentiates or activates the human KCNQ1 potassium channel. CHO-K1 KCNQ1, thallium flux FluxOR fluorescence; stronger effect = higher value. P51787. 0.35% of 310,000 active. AID 2648. B-score at 10 µM;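 active means fluorescence ratio B-score, a plate-corrected score, at least three library SD, with initial intensity B-score within 5 SD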
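Assay system: CHO-K1 cells stably expressing KCNQ1; Medium: assay buffer with matched DMSO; Also added: K+/Tl+ depolarizing stimulus; Dosing: single dose; Timing: dye 90 min, compound 20 min, room temperature; Measured by: kinetic FluxOR thallium fluorescence, 10-s 1-Hz baseline, 110-s post-stimulus read; Read-out: peak-minus-minimum fluorescence over initial fluorescence, negative-control normalized, B-scored.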
KCNQ1 block – blocks the human KCNQ1 potassium channel | P51787 | CHO-K1 KCNQ1, FluxOR thallium flux fluorescence; stronger effect = higher value | B-score at 10 µM | 1.3% of 310,000 active | AID 2642;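 active means compounds whose thallium flux B-score, printed positive for inhibition, exceeds three library SD while starting fluorescence stays within three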;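 further: channel opened by potassium depolarization with thallium stimulus after 20 min compound exposure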
hERG protect – compounds protecting human hERG from proarrhythmic drug block; Q12809; CHO-hERG, FluxOR thallium flux, dofetilide IC70 present; activation (rescue from dofetilide block), less the hit threshold, % at 10 µM; 0.51% of 310,000 active; AID 1511;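 active means activation above the mean of controls blocked by dofetilide plus 5 SD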;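 further: thallium influx through hERG after potassium depolarization seen as dye fluorescence rise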
KCC2 secondary – KCC2 (human) modulation, secondary assay; shares compounds with Cl transport mod; HEK293-KCC2, thallium flux, FluoZin2 fluorescence; stronger effect = higher value; normalised thallium flux (F/F0 slope) at 10 µM; 15% of 3,700 active; AID 1713;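 active means thallium flux slope above the same plate's solvent-only control mean plus 3 SD; inconclusive means the two replicate wells disagree; inactive means no significant difference from solvent-only control wells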
KCC2 bumet counter – thallium flux despite bumetanide block in KCC2 cells, secondary assay 3. HEK293-KCC2 + bumetanide/ouabain, thallium flux FluoZin2; stronger effect = higher value. shares compounds with Cl transport mod. normalized thallium flux at 10 µM. 49% of 3,700 active;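 active means thallium entry rate above the same plate's blocked-transporter control wells by more than 3 SD; inconclusive means the two repeat wells disagree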;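 further: raw slope of fluorescence over initial fluorescence between 10 and 20 s after thallium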
KCC2 secondary2 – KCC2 (human) modulation, second secondary assay. shares compounds with Cl transport mod. HEK293-KCC2, thallium flux FluoZin2 fluorescence; actives lie on both sides; F/F0 rise rate, 10–20 s post-thallium. normalized thallium flux at 10 µM. 23% of 3,700 active;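 active means thallium flux slope more than 3 SD above or below the plate's solvent-only control mean, mostly below; inconclusive means the two repeat wells disagreed; inactive means no significant shift from solvent-only controls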;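 further: raw slope with 0.1% DMSO as baseline and bumetanide as block control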
HEK293 Tl flux – parental HEK flux effect, counter-screen; shares compounds with Cl transport mod; 46% of 3,700 active; thallium flux rate (normalised fluorescence) at 10 µM; HEK293 parental cells, thallium flux FluoZin2, ouabain; baseline-ratio fluorescence slope, 10–20 s after thallium; AID 1716;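 active means thallium flux rate significantly above the same plate's solvent-only control wells, beyond their mean plus 3 SD; inconclusive means the two replicate wells gave conflicting results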
KCC2 retest ouab – modulates human KCC2 on retest with ouabain; HEK293-KCC2, thallium flux FluoZin2 fluorescence; bidirectional: low = inhibitor, high = activator; shares compounds with Cl transport mod; 48% of 3,700 active; AID 1717; raw Tl+ flux slope (below DMSO = inhibition, above = activation) at 10 µM;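 active means thallium flux slope beyond 3 SD from same-plate DMSO control mean in most replicates, usually higher, sometimes lower; inconclusive means repeat tests gave conflicting results; inactive means no significant difference from controls in most replicates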;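 further: slope of initial-normalized fluorescence between seconds 10 and 20 after thallium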
HEK counter2 – counter-screen for KCC2 modulators: effect in parental HEK293 cells; shares compounds with Cl transport mod; thallium flux FluoZin-2 fluorescence slope; thallium flux slope at 10 µM; 33% of 3,700 active; AID 1718;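 active means thallium flux slope above the same plate's solvent-control mean plus 3 SD in both duplicate wells; inconclusive means duplicate wells that disagreed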;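 further: run without ouabain in cells lacking the KCC2 cotransporter; slope of fluorescence scaled to its starting value between 10 and 20 s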
The depositor's hits bear a star; i = inactive; ? = inconclusive; . = not tested or not shown. Shown are actives, neighbours in structure and some others; about 4.2% of the full set was active somewhere.

SMILES | SUMO Mot1 rescue | Cl transport mod | AI-2 QS modul | KCNQ1 pot | KCNQ1 block | hERG protect | KCC2 secondary | KCC2 bumet counter | KCC2 secondary2 | HEK293 Tl flux | KCC2 retest ouab | HEK counter2
COc1cccc(C(=O)CSc2nnc(CNS(=O)(=O)c3ccc(C)cc3)n2C)c1 | . | -4.16* | 11.9 | i | i | -9.5 | 0.00995 | 0.00715 | 0.0324 | 0.00841 | 0.0235 | 0.0114*
O=C(CSc1nnnn1-c1ccccc1)CSc1nnnn1-c1ccccc1 | -2.4 | . | 1.4 | i | i | -7.7 | 0.00707 | 0.00456 | 0.0281 | ? | 0.0257* | 0.00979
O=C(/C=C/c1ccccc1)NCCSCc1ccccc1Cl | 6.5 | -3.78* | -6.8 | i | i | -6.1 | 0.00664 | 0.00478 | 0.0336 | 0.00736 | 0.0174* | 0.0106
Cn1c(NCCCO)nc2c1c(=O)n(Cc1ccccc1F)c(=O)n2C | -9.5 | 0.231 | 2.5 | i | i | -15.0 | 0.0102 | ? | 0.0274 | 0.0071 | 0.0197 | 0.00968
CCOC(=O)N1CCN(S(=O)(=O)c2ccc(C(=O)Nc3ccc4c(c3)C(=O)NC4=O)cc2)CC1 | 0.1 | 0.181 | 16.4 | i | i | -1.0 | . | . | . | . | . | .
Cc1cc(Cl)ccc1OCC(=O)NNC(=O)c1cnccn1 | 5.5 | 9.45* | 41.6 | i | i | -11.3 | 0.00605 | 0.0154* | 0.0314 | 0.0153* | ? | 0.0135*
COc1cc(C(=S)N2CCCC2)cc(OC)c1O | 6.2 | -3.59* | 6.4 | i | i | -5.9 | 0.00986 | 0.00592 | 0.0364 | 0.00718 | 0.0233 | 0.00985
COc1ccc(C(=O)CSc2nnc(Cc3ccccc3)o2)cc1 | 115.9 | -2.85 | 13.9 | i | i | 2.3 | . | . | . | . | . | .
N#Cc1cc2c(nc1SCC(O)CS(=O)(=O)Cc1ccccc1)CCCC2 (configuration not stated) | -9.0 | -2.87* | 17.9 | i | i | -11.2 | ? | 0.00533 | 0.0317 | 0.0072 | ? | 0.0102
COc1cccc(/C=N/NC(=S)NC2CC3CCC2C3)c1OC (configuration not stated) | 1.9 | . | 8.3 | i | i | -2.8 | . | . | . | . | . | .
O=c1c2cccnc2[nH]c(=S)n1CCCN1CCN(c2ccccc2F)CC1 | 35.6 | 19.7* | 5.7 | i | i | -13.1 | 0.0132* | 0.0762* | 0.0376 | 0.0389* | 0.0581* | 0.0126*
CC(C)(C)N(Cc1ccccc1)C(=O)CSc1nnc(CNc2ccc(F)cc2)o1 | 5.2 | -5.32* | 0.2 | i | i | -13.7 | 0.00616 | 0.00603 | 0.0295 | 0.00716 | 0.0129* | 0.0118
N#CCCN(Cc1cccnc1)C(=O)Nc1ccccc1 | 3.4 | 0.226 | 13.7 | i | i | -14.0 | . | . | . | . | . | .
CCc1ccc(CNC(=O)CCC(=O)N2Cc3cccc(OC)c3Oc3ncccc32)cc1 | -14.8 | . | 9.6 | i | i | -5.8 | . | . | . | . | . | .
COc1ccc(CNC(=S)NCc2ccc(OC)cc2)cc1 | 136.3 | -0.135 | -8.1 | i | i | -8.2 | . | . | . | . | . | .
COc1ccc(N2CCN(C3CCCN(C(=O)C4=C(C)OCCO4)C3)CC2)cc1 (configuration not stated) | 0.8 | . | 9.9 | i | i | -8.7 | . | . | . | . | . | .
O=C(CCCn1c(=S)[nH]c2cc3c(cc2c1=O)OCO3)N1CCN(c2ccccc2F)CC1 | 9.9 | -0.669 | 16.4 | i | i | -10.8 | . | . | . | . | . | .
COc1ccc2c(C)cc3n[nH]c(=S)n3c2c1 | 24.4 | 27.2* | 1.7 | i | i | -12.9 | 0.0229* | 0.0367* | ? | 0.0282* | 0.0306* | 0.0295*
Cc1noc(C)c1C(=O)OCC(=O)c1cc(C)n(Cc2ccccc2Cl)c1C | -2.9 | . | 6.9 | i | i | -9.9 | . | . | . | . | . | .
O=C(NC(=S)NCc1cccnc1)c1cc(Br)ccc1Cl | -6.2 | . | 15.1 | i | i | -7.1 | . | . | . | . | . | .
O=C(Nc1ccnn1C1CCN(C2CCOCC2)CC1)c1cccc(F)c1 | 228.7 | . | 25.4 | i | i | -5.8 | . | . | . | . | . | .
COc1cc(C(=O)NCCc2cn3ccc(C)cc3n2)cc(OC)c1OC | -3.8 | -3.41* | -4.0 | i | i | -7.2 | ? | ? | 0.0335 | 0.00768 | 0.0226 | 0.0103
CCN(CC)S(=O)(=O)c1ccc(F)cc1 | 3.5 | . | 6.9 | i | i | -10.6 | . | . | . | . | . | .
COc1ccc(C(=O)NC(=S)NCCc2ccccc2)cc1 | -1.2 | 0.769 | 3.9 | i | i | -11.0 | . | . | . | . | . | .
CCCn1nc(C(=O)Nc2nc3ccccc3[nH]2)c2ccccc2c1=O | 3.4 | -0.79 | 16.6 | i | i | -8.9 | . | . | . | . | . | .
SMILES | SUMO Mot1 rescue | Cl transport mod | AI-2 QS modul | KCNQ1 pot | KCNQ1 block | hERG protect | KCC2 secondary | KCC2 bumet counter | KCC2 secondary2 | HEK293 Tl flux | KCC2 retest ouab | HEK counter2
O=C(NNS(=O)(=O)c1ccc2ccccc2c1)C1CCN(Cc2ccccc2)CC1 | -6.1 | . | 9.5 | i | i | -14.2 | 0.00649 | 0.00459 | 0.0264 | 0.00703 | ? | 0.0106
CCN(CCCn1c(=S)[nH]c2ccc(N3CCOCC3)cc2c1=O)c1ccccc1 | 103.1 | 4.86* | 27.6 | i | i | -11.1 | 0.0123* | 0.0165* | 0.0303 | 0.00949* | 0.0522* | 0.0111*
Cc1ccc2nc(-c3ccccc3)c(CN3CCOCC3)n2c1 | . | 4.34* | 0.1 | i | i | -1.7 | 0.00974 | 0.006 | 0.0353 | 0.00391 | 0.0206 | 0.0117
COC(=O)c1sc(S(=O)(=O)N2CCCCC2C)c(C(=O)OC)c1C (configuration not stated) | -3.8 | . | . | . | . | . | . | . | . | . | . | .
CCC(C)(C)NC(=O)C(c1cccc(OC)c1)N(C(=O)CNC(=O)c1cccs1)c1cccnc1 (configuration not stated) | -9.0 | . | 11.3 | i | i | -5.4 | . | . | . | . | . | .
COCc1cc(C)nc(OCC(=O)N/N=C/c2ccco2)c1C#N | -3.9 | 0.662 | -1.1 | i | i | -7.2 | . | . | . | . | . | .
CC(C)(C)OC(=O)C[C@H]1C/C=C\C[C@H](CC(=O)NCCO)C(=O)N[C@@H](c2ccccc2)COC1=O | 0.2 | . | . | . | . | . | . | . | . | . | . | .
O=C(CNc1ccc(Cl)cc1)c1ccc(Br)cc1 | -12.5 | -0.0839 | 17.5 | i | i | -1.2 | . | . | . | . | . | .
CSC(=NCc1ccc(F)cc1)NS(=O)(=O)c1cccs1 | -13.2 | -3.77* | 4.8 | i | i | -3.0 | 0.00866 | ? | 0.0252* | 0.00413 | 0.0151* | 0.0111

Source: PubChem BioAssay
